Measurements collected from several papers.
Lines come from different studies, so protocols differ.
Target: Cyclin-dependent kinase 3 (CDK3, Homo sapiens, UniProt Q00526)

For C[C@H](c1ccnc(Nc2nc3ccc(-c4cc(N(C)C)ncn4)cc3[nH]2)c1)N1CCN(C(=O)CC(F)(F)F)CC1, the remaining binding was 100% (cell-free assay, competition with immobilised ligand; 0.1 µM).
With c1cnn2ncc(-c3ccnc(N4CCC45COC5)n3)c2c1 the remaining binding was 74% (binding; 1 µM).
c1cncc(-c2cccc(Nc3nccc(NC4CCCCC4)n3)c2)c1 gave a remaining binding of 76% (binding, competition with immobilised ligand; 10 µM).
Nc1ncc2c(n1)-c1c([nH]c3ccc(C#CC4CC4)cc13)CCCC2 gave a remaining binding of 77% (binding, competition with immobilised ligand; 1 µM).
With O=C(c1ccc(Nc2nccc(-c3cc4ccccc4s3)n2)cc1)N1CCC(N2CCCC2)CC1 the remaining binding was 98% (binding, competition with immobilised ligand; 1 µM).
C[C@@H](c1cccc(C#N)c1)n1cc(Cl)cc(C(N)=O)c1=N gave a remaining binding of 100% (cell-free assay, competition with immobilised ligand; 1 µM).
With COc1cnc(Nc2cccc(S(N)(=O)=O)c2)nc1N1CCN(c2ccccc2)CC1 the remaining binding was 100% (binding, competition with immobilised ligand; 1 µM).
CN(c1nccc(-c2cnn3ncccc23)n1)C1CC1 has a remaining binding of 100% (binding; 1 µM).
For CCS(=O)(=O)c1cc2cc(C[C@](O)(CC(C)(C)c3ccc(F)cc3C(N)=O)C(F)(F)F)[nH]c2cn1, the remaining binding was 100% (cell-free assay, competition with immobilised ligand; 1 µM).
CC1CCCN1c1nccc(-c2cnn3ncccc23)n1 (stereo not drawn) has a remaining binding of 100% (binding; 1 µM).
COc1ncc2cc3ccccc3nc2c1C#N gave a remaining binding of 100% (cell-free assay, competition with immobilised ligand; 5 µM).
The remaining binding of FC(F)(F)Oc1cccc(-c2cnc3ccc(-c4ccncc4)nn23)c1 is reported as 79% (cell-free assay, competition with immobilised ligand; 5 µM).
CCCOc1ccc([C@@H]2[C@@H](C(=O)O)[C@H](c3ccc4c(c3)OCO4)CN2CC(=O)Nc2c(CC)cccc2CC)cc1 has a remaining binding of 100% (cell-free assay, competition with immobilised ligand; 1 µM).
For O=C(Nc1c[nH]nc1C(=O)NC1CCNCC1)c1cc(F)cc(F)c1, the remaining binding was 91% (binding, competition with immobilised ligand; 1 µM).
The remaining binding of C[C@H]1CCN(c2nccc(-c3cnn4ncccc34)n2)C1 is reported as 86% (binding; 1 µM).
The remaining binding of O=C(NCCCN1CCOCC1)c1ccc(Nc2nccc(-c3cc4ccccc4s3)n2)cc1 is reported as 95% (binding, competition with immobilised ligand; 1 µM).
C[C@@H]1CN(c2ccc3ncc(-c4ccc5[nH]nc(C6CC6)c5c4)n3n2)C[C@H](C)O1 gave a remaining binding of 90% (binding, competition with immobilised ligand; 0.5 µM).
For N#Cc1ccc(Nc2ccc3[nH]c(=O)[nH]c3c2)c(Cl)c1, the remaining binding was 100% (cell-free assay, competition with immobilised ligand; 1 µM).
CC(C)(C)c1ccc(-c2nc(CBr)nn2-c2cccc(O)c2)cc1 has a remaining binding of 100% (cell-free assay, competition with immobilised ligand; 10 µM).
For O=C1CCc2cc(Nc3cc(OC4CCOCC4)c([N+](=O)[O-])cc3Cl)ccc2N1, the remaining binding was 100% (cell-free assay, competition with immobilised ligand; 1 µM).
CN(C)c1ncc(F)c(-c2cnn3ncccc23)n1 has a remaining binding of 82% (binding; 1 µM).
